Test [1] relates to Toxoplasma gondii. The experiment in a line: Antimicrobial activity against Toxoplasma gondii type 1 RH strain infected in human foreskin fibroblasts monolayer assessed as inhibition of parasite replication after 24 hrs by phase-contrast microscopy. In kind it is functional, organism-based.
Test [2] concerns Toxoplasma gondii. The experiment in a line: Antimicrobial activity against GFP-expressing Toxoplasma gondii type 1 RH strain ip infected in NMRI mouse assessed as decrease in infected peritoneal cells in peritoneal cavity lavage at 32 mg/kg, ip administered 3 days postinfection for 5 days. Details: dose 32 mg/kg. In kind it is functional, organism-based. The procedure, abridged: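 Female NMRI mice infected i.p. with GFP-expressing RH tachyzoites. From day 3 post-infection, drug was given i.p. at 32 mg/kg/day for 5 days. Vehicle was ethanol-DMSO (1:1), sonicated at 70°C, then diluted with an equal volume of PBS. Vehicle-treated mice served as controls. On day 8, peritoneal lavage cells were fixed in 3.7% formaldehyde, and the percentage of GFP-infected cells was measured by flow cytometry. Data pooled from three experiments.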

Test [3] deals with Toxoplasma gondii. Put plainly: Antimicrobial activity against GFP-expressing Toxoplasma gondii type 1 RH strain ip infected in NMRI mouse assessed as decrease in parasite DNA level in liver at 32 mg/kg, ip administered 3 days postinfection for 5 days by quantitative PCR analysis. In kind it is functional, organism-based. The arrangement: dose 32 mg/kg. The method in brief:
(§1)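 Same i.p.-infected NMRI model and dosing regimen; liver and lung collected on day 8. Parasite DNA was quantified by qPCR targeting the T. gondii cryptic gene, using 250 ng total DNA, 2 mM MgCl2, 1 μM each primer and 0.2 μM each hybridization probe. Cycling: 50 cycles of 95°C, 52°C and 72°C. Standard curve of 250 to 2.5 pg parasite DNA run each time; crossing points by second-derivative method.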

The subject of test [4] is Toxoplasma gondii. The experiment in a line: Antimicrobial activity against Toxoplasma gondii type 1 RH strain infected in human foreskin fibroblasts monolayer assessed as inhibition of parasite replication at 1 uM after 24 hrs by phase-contrast microscopy. In kind it is functional. The procedure, abridged:
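Confluent human foreskin fibroblast monolayers infected with RH tachyzoites, then exposed to compound (top concentration 1 μM) or DMSO control for 24 h. Read-out was the average number of parasites per vacuole-type count, relative to control.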

Test [5] concerns Toxoplasma gondii. The experiment in a line: Antimicrobial activity against Toxoplasma gondii type 2 ME49 strain orally infected in ip dosed IRF-8 deficient mouse brain assessed as decrease in inflammatory foci administered for 5 days after 3 days post 28 day 400 mg/dl sulfadiazine dosing […]. The format is functional, organism-based. The method in brief:
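Same ME49 chronic model: sulfadiazine 400 mg/dl for 28 days, then daily drug for 5 days starting 3 days after withdrawal, four mice per group, repeated three times. Brain inflammatory foci were graded as mean inflammatory scores using a previously described scoring method.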

Test [6] deals with Toxoplasma gondii. Put plainly: Antimicrobial activity against GFP-expressing Toxoplasma gondii type 1 RH strain ip infected in NMRI mouse assessed as decrease in parasite DNA level in lungs at 32 mg/kg, ip administered 3 days postinfection for 5 days by quantitative PCR analysis. Details: dose 32 mg/kg. The format is functional, organism-based. The procedure, abridged: as §1

The subject of test [7] is Toxoplasma gondii. Put plainly: Antimicrobial activity against Toxoplasma gondii type 2 ME49 strain orally infected in ip dosed IRF-8 deficient mouse brain assessed as decrease in Toxoplasma DNA level measured per 250 ng total DNA administered for 5 days after 3 days post 28 day 400 mg/dl sulfadiazine dosing by quantitative PCR analysis (Rbv = 134 +/- 226.1 pg DNA). The format is functional. The procedure, abridged:
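Chronic model: mice infected with ME49; sulfadiazine 400 mg/dl given from day 2 for 28 days to allow cyst formation. Three days after withdrawal, mice received drug daily for 5 days, in groups of four, repeated three times. On day 39, brain parasite load was measured by qPCR as pg T. gondii DNA per 250 ng total DNA.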

Structures are written as SMILES. Activity calls are given as the source filed them. The calls are words filed in the database; no cut-off is given here.

By IC50 is commonly meant the concentration needed to halve the response being measured. Take `CCCCCCCCCCCCc1cc(=O)c2ccccc2n1O`: in the test on Toxoplasma gondii [1], the IC50 came to 4.2 nM. Further, the outcome in the test with Toxoplasma gondii [2] and with Toxoplasma gondii [3] was Active.
Usually inhibition stands for the share of the control response that was lost under treatment. With `CCCCCCCCCCCCc1cc(=O)c2cc(OCCN(C)C)ccc2n1O`, the inhibition entry in the test with Toxoplasma gondii [1] is “inactive”.
In the case of `CCCCCCCCCCCCc1c(C)n(O)c2ccc(OCCN(C)C)cc2c1=O`, the inhibition at 1 µM in the test with Toxoplasma gondii [4] stood at 38%.
In the case of `CCCCCCCCCCCCc1c(C)c(=O)c2ccccc2n1O` [COMPOUND A], the IC50 in the test with Toxoplasma gondii [1] worked out at 0.4 nM. Besides, the outcome in the test on Toxoplasma gondii [2], in the test on Toxoplasma gondii [3] and in the test on Toxoplasma gondii [5] was Active.
Take `CCCCCCCCCCCCc1c(C)n(O)c2ccccc2c1=O`: in the test with Toxoplasma gondii [1], the IC50 was found to be 0.8 nM. Besides, the outcome in the test on Toxoplasma gondii [2], in the test on Toxoplasma gondii [3], in the test with Toxoplasma gondii [6] and with Toxoplasma gondii [5] was Active. For the same compound, in the test with Toxoplasma gondii [7], the Activity came out at 6.7 pg.
For `O=C1C(O)=C([C@H]2CC[C@H](c3ccc(Cl)cc3)CC2)C(=O)c2ccccc21` [ATOVAQUONE], the outcome in the test on Toxoplasma gondii [3], with Toxoplasma gondii [6] and with Toxoplasma gondii [5] was Active. Besides, the Activity in the test with Toxoplasma gondii [7] stood at 0.8 pg.

The values are drawn from ChEMBL document CHEMBL1212767, “In vitro and in vivo activities of 1-hydroxy-2-alkyl-4(1H)quinolone derivatives against Toxoplasma gondii” (Antimicrob Agents Chemother, 2010).
